The values below come from paper PMC5320539 (ACS Chemical Biology, 2016).

As a reminder, the IC50 is the concentration that inhibits the measured activity by half. One may read the Kd as the concentration at which binding is half-saturated. Low readings indicate a tighter complex, high ones a looser complex.

The labels stand for the following.
B8: hBfl-1ΔTm(1–149) (domain or fragment)
chain: MTDCEFGYIYRLAQDYLQCVLQIPQPGSGPSKTSRVLQNVAFSVQKEVEKNLKSCLDNVNVVSVDTARTLFNQVMEKEFEDGIINWGRIVTIFAFEGILIKKLLRQQIAPDVDTYKEISYFVAEFIMNNTGEWIRQNGGWENGFVKKFE

“Also recorded” adds a separate entry of the source. Where two headings read alike, the source gives them in different places. Positions of bridges follow the written chain, without caps; N, C: chain ends. Non-standard residues stand in square brackets, D forms with d. Residues, ends and D or L forms follow the SMILES beside them. No end group written: not given here. *: point of attachment. S5 = C=CCCC[C@](C)(N)C(=O)O; code λ = not defined here; Dap = NC[C@H](N)C(=O)O; ClAc = O=C(CCl)*

Assay [1] concerns the target Bcl-xL ΔTM (Bcl-xL deletion mutant lacking the transmembrane domain) (human). Nature of the assay: DELFIA displacement assay.
In assay [2] the target is Recombinant hBcl-2 protein (human). The assay can be described thus: DELFIA displacement assay.
Assay [3] concerns the target T1, hBfl-1 (Homo sapiens, UniProt Q16548).
T1 sequence (Q16548 with tags, fused parts or gaps): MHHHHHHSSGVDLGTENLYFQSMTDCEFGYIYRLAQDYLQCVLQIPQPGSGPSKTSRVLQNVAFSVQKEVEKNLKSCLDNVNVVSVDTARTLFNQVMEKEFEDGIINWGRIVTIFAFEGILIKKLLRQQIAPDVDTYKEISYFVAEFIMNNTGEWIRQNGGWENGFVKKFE
Nature of the assay: DELFIA displacement of biotinylated BID BH3 peptide from hBfl-1. Format: binding. The following applies: hBfl-1 versus hMcl-1.

Assay [4] has as its target T1, hBfl-1. The assay can be described thus: Covalent adduct formation by SDS gel electrophoresis. The class given is binding. The following applies: hBfl-1 10 μM, equimolar peptide, 15 min to 2 h. In outline:
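Synthetic peptide and human Bcl-2 family protein were incubated together at equimolar 10 μM. hBfl-1 (10 μM) was sampled with or without peptide at 15 min, 30 min, 1 h and 2 h. Samples were resolved by SDS-PAGE and stained with Coomassie.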

For the next assay, the system named is primary CLL cells. The class given is cell-based, human. The conditions noted are these: primary CLL cells alone or cocultured with stroma-NK-tert cells, 48 h. In outline:
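Primary CLL cells were taken as PBMC from heparinized patient blood by Ficoll density gradient, using samples >95% CD5+/CD19+. They were cultured in RPMI with 10% heat-inactivated FBS at 3 × 10^5 cells/well, 37 °C, 5% CO2, alone or on bone-marrow NK-tert stroma ([…]), with test compound for 48 h. Cells were gated CD19/CD5 (4 °C, 30 min), stained with DiOC6 (30 min, 37 °C), and analysed by flow cytometry as % SIA.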

Assay [5] concerns the target T1, hBfl-1. Nature of the assay: Isothermal titration calorimetry against hBfl-1. Format: binding. The following applies: VP-ITC, reverse fashion (protein titrated into compound), 25 °C, PBS + 10% DMSO. In general terms: In ITC the heat of successive injections is recorded.
The target in assay [6] is 130E7 (covalent hBIM derived BH3 peptide, Ac-λ…-NH2) (human). The assay can be described thus: ITC.
The target of assay [7] is B8. The assay can be described thus: DELFIA displacement assay.
In assay [8] the target is B8. The assay can be described thus: ITC.
The target of a further assay is hMcl-1 (172–323) (human, UniProt Q07820 172-323). The assay can be described thus: DELFIA displacement assay.
Assay [9] addresses T2, biotin-BID (Biotin-lc-EDIIRNIARHLAQVGDSMDR-NH2) (N-terminal biotin-lc (aminohexanoic acid); C-terminal amide).
T2 peptide: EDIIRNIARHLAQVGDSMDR
Nature of the assay: DELFIA displacement assay.

The target of assay [10] is T3, hMcl-1 (172–323) (human), Q07820.
T3 chain: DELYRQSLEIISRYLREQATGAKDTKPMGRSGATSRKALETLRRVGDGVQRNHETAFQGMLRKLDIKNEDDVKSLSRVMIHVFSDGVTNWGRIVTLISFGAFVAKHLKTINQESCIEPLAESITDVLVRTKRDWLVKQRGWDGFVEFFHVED
Nature of the assay: DELFIA displacement assay.

For the next assay, the target named is T4, hBfl-1ΔTm(1–149) (human).
T4 chain: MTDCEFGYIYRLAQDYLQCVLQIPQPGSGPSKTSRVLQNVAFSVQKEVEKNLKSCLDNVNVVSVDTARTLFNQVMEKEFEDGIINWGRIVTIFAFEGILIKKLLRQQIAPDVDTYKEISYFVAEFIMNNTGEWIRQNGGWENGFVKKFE
Nature of the assay: DELFIA displacement assay.

The target in assay [11] is Bcl-xL ΔTM (Bcl-xL deletion mutant lacking the transmembrane domain) (human). The assay can be described thus: DELFIA displacement assay. The source holds these as a separate data set.
Assay [12] has as its target Recombinant hBcl-2 protein (human). Nature of the assay: DELFIA displacement assay. The source holds these as a separate data set.

Turning to NOXA B (Ac-…-NH2) (peptide), the IC50 in [1] and in assay [2] was above 1000 nM each time.

With Ac-CATQLRRFGDKLNFRQKLLN-NH2 [hNOXA], the “increased affinity for hBfl-1 over hMcl-1” value on hBfl-1 [3] was “over 2 orders of magnitude”. For the same molecule, the “covalent complex with hBfl-1 (SDS-PAGE, Coomassie)” value at hBfl-1 [4] is “formed a covalent complex”.

Turning to `Nc1nc(F)nc2c1ncn2[C@@H]1O[C@H](CO)[C@@H](O)[C@@H]1O` [fludarabine], in the assay with primary CLL cells, the “single agent activity (% SIA), in words” value was “limited activity”.

As for `COc1cc([C@@H]2c3cc4c(cc3[C@@H](O[C@@H]3O[C@@H]5CO[C@@H](C)O[C@H]5[C@H](O)[C@H]3O)[C@H]3COC(=O)[C@H]23)OCO4)cc(OC)c1O` [etoposide], the “single agent activity (% SIA), in words” value in the assay with primary CLL cells is given as “limited activity”.

As for NOXA A (Ac-…-NH2) (peptide), the IC50 in assay [1] and in assay [2] was above 1000 nM throughout.

Take `CC[C@H](C)[C@H](NC(=O)[C@H](CNC(=O)CCl)NC(C)=O)C(=O)N[C@@H](C)C(=O)N[C@@H](CCC(N)=O)C(=O)N[C@@H](CCC(=O)O)C(=O)N[C@@H](CC(C)C)C(=O)N[C@@H](CCCNC(=N)N)C(=O)N[C@@]1(C)CCC/C=C\CCC[C@@](C)(C(=O)N[C@@H](Cc2ccccc2)C(=O)N[C@@H](CC(N)=O)C(=O)N[C@@H](C)C(=O)N[C@@H](Cc2ccc(O)cc2)C(=O)N[C@@H](Cc2ccc(O)cc2)C(=O)N[C@@H](C)C(=O)N[C@@H](CCCNC(=N)N)C(=O)N[C@@H](CCCNC(=N)N)C(N)=O)NC(=O)[C@H](CC(=O)O)NC(=O)CNC(=O)[C@H]([C@@H](C)CC)NC1=O` [130D11] (Ac-[Dap](ClAc)IAQELR[S5]IGD[S5]FNAYYARR-NH2; staple (Z) 8-12): the “ITC KD hBfl-1” value at hBfl-1 [5] is reported as “not detected; also recorded: no significant binding”.

B1: hMcl-1 (172-323), Q07820 172-323 (domain or fragment)
chain: DELYRQSLEIISRYLREQATGAKDTKPMGRSGATSRKALETLRRVGDGVQRNHETAFQGMLRKLDIKNEDDVKSLSRVMIHVFSDGVTNWGRIVTLISFGAFVAKHLKTINQESCIEPLAESITDVLVRTKRDWLVKQRGWDGFVEFFHVED
Turning to B1, the Kd in assay [6] is 2 nM.

B2: hNOXA (Ac-…-NH2) (peptide)
peptide: Ac-CATQLRRFGDKLNFRQKLLN-NH2
Turning to B2, the IC50 in assay [1] and in assay [2] was above 1000 nM throughout.

B3: NOXA A (Ac-AELPPEFAAQLRKIGDKVYC-NH2) (peptide)
peptide: Ac-AELPPEFAAQLRKIGDKVYC-NH2
Consider B3, for which, in the assay with hBfl-1ΔTm(1–149) [7], the IC50 was above 1000 nM.

B4: 130E7 (peptide)
chain: [Dap](ClAc)IAQELRRIGDEFNAYYARR
Turning to B4, binding with hBfl-1ΔTm(1–149) [8] was characterised by a dissociation constant (Kd) of 2.6 nM.

B5: hNOXA (Ac-CATQLRRFGDKLNFRQKLLN-NH2) (peptide)
peptide: Ac-CATQLRRFGDKLNFRQKLLN-NH2
Consider B5, for which the values for the IC50 in the assay with hBfl-1ΔTm(1–149) [7] and with hMcl-1 (172–323) were 7.5 nM and 228 nM, respectively.

B6: hNOXAs (Ac-CATQLRRFGDKLN-NH2) (peptide)
peptide: Ac-CATQLRRFGDKLN-NH2
B6: the values for the IC50 in the assay with hBfl-1ΔTm(1–149) [7] and with hMcl-1 (172–323) were 15 nM and above 1000 nM, respectively.

B7: C1A_hNOXAs (Ac-AATQLRRFGDKLN-NH2) (peptide)
peptide: Ac-AATQLRRFGDKLN-NH2
For B7, the IC50 in the assay with hBfl-1ΔTm(1–149) [7] and with hMcl-1 (172–323) was above 1000 nM in each case.

Take B8: in [9], the binding result was “binds”.

B9: cyc_hNOXA (Ac-CATQLRRFGDKLNFRQKLLNLISKLFC-NH2) (peptide)
peptide: Ac-CATQLRRFGDKLNFRQKLLNLISKLFC-NH2
modifications: also: cyclic (cyc_), mode of cyclisation not given here
In the case of B9, the IC50 with hBfl-1ΔTm(1–149) [7] stood at 86 nM; with hMcl-1 (172–323), 344 nM.

B10: homo_hNOXA (Ac-h…-NH2) (peptide)
chain: Ac-[code h]ATQLRRFGDKLNFRQKLLN-NH2
B10: the IC50 in assay [10] was 266 nM; in the assay with hBfl-1ΔTm(1–149) (human), 83 nM; in assay [11] it was above 1000 nM; in assay [12] it was above 1000 nM.

B11: 130G4 (peptide)
chain: PRRPRRPRRPRRPRR[Dap](ClAc)IAQELRRIGDEFNAYYARR
In the assay with hBfl-1ΔTm(1–149) [8], B11 registered a Kd of 23 nM. This lies in the double-digit nanomolar range.

B12: NOXA B (Ac-PADLKDECAQLRRIGDKVNL-NH2) (peptide)
peptide: Ac-PADLKDECAQLRRIGDKVNL-NH2
As for B12, the IC50 with hBfl-1ΔTm(1–149) [7] came out at 431 nM.

B13: hNOXAs (Ac-…-NH2) (peptide)
peptide: Ac-CATQLRRFGDKLN-NH2
With B13, the IC50 in assay [1] and in [2] was above 1000 nM in each case.

B14: λ_hNOXA (Ac-λ…-NH2) (peptide)
chain: Ac-[code λ]ATQLRRFGDKLNFRQKLLN-NH2
modifications: reading uncertain
With B14, the IC50 is 233 nM in assay [10], 287 nM with hBfl-1ΔTm(1–149) (human), above 1000 nM in [11] and above 1000 nM in assay [12].
